Calls of active or inactive are those of the source. The calls are words filed in the database; no cut-off is given here.
Columns and labels:
[1] = Neuroprotective effect against NMDA-induced toxicity in Sprague-Dawley rat mixed cortical neurons assessed as LDH release at 10 uM co-treated with NMDA; assay type: functional, Cortical neurone
Outline: (§1)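 Mixed cortical cultures from E16 Sprague–Dawley rat neocortex, grown in Neurobasal with 5% FBS and used at 12 days in vitro. Compound added 20 min (co-treatment) or 24 h (pre-treatment) before NMDA (60 µM). MK-801 10 µM served as positive control. After 24 h, LDH release was read and normalized to the NMDA-released level. Technical replicates per sample were combined across independent experiments.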

[2] = Displacement of [3H]batrachotoxinin from sodium channel site 2 at 10 uM relative to veratridine
[3] = Neuroprotective effect against veratridine-induced toxicity in Sprague-Dawley rat pure cortical neurons assessed as XTT release at 1 uM co-treated with veratridine; assay type: functional, Cortical neurone
Outline: (§2)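 E16 Sprague–Dawley rat cortical cultures, either mixed (Neurobasal with 5% FBS) or pure neuronal (Neurobasal with B27), used at 12 days in vitro. Compound at 1 or 10 µM was added 20 min before veratridine (60 µM). Viability was read 24 h later by LDH release in mixed cultures and XTT in pure cultures, normalized to veratridine. Three experiments, eight replicates each.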

[4] = Neuroprotective effect against veratridine-induced toxicity in Sprague-Dawley rat pure cortical neurons assessed as XTT release at 10 uM co-treated with veratridine; assay type: functional, Cortical neurone; outline: as §2
[5] = Neuroprotective effect against veratridine-induced toxicity in Sprague-Dawley rat mixed cortical neurons assessed as XTT release at 10 uM pre-treated before veratridine treatment; assay type: functional, Cortical neurone
[6] = Neuroprotective effect against veratridine-induced toxicity in Sprague-Dawley mixed rat cortical neurons assessed as LDH release at 1 uM co-treated with veratridine
[7] = Neuroprotective effect against veratridine-induced toxicity in Sprague-Dawley mixed rat cortical neurons assessed as LDH release at 10 uM co-treated with veratridine
[8] = Neuroprotective effect against NMDA-induced toxicity in Sprague-Dawley rat mixed cortical neurons assessed as LDH release at 1 uM pretreated before NMDA treatment; assay type: functional, Cortical neurone; outline: as §1
[9] = Neuroprotective effect against NMDA-induced toxicity in Sprague-Dawley rat mixed cortical neurons assessed as LDH release at 10 uM pre-treated before NMDA treatment; assay type: functional, Cortical neurone; outline: as §1
[10] = Neuroprotective effect against NMDA-induced toxicity in Sprague-Dawley rat mixed cortical neurons assessed as LDH release at 1 uM co-treated with NMDA; assay type: functional, Cortical neurone; outline: as §1
Cortical neurone = experiment: Neuroprotective effect against NMDA-induced toxicity in Sprague-Dawley rat mixed cortical neurons assessed as LDH release at 0.1 uM co-treated with NMDA; assay type: functional; outline: as §1

| Compound | Activity [1] [%] | inhibition [2] [%] | further results |
| --- | --- | --- | --- |
| O=[N+]([O-])c1ccc(-c2cc(-c3ccccc3)n[nH]2)cc1 | 89 | 14 |  |
| Clc1cccc(-c2cc(-c3ccccc3)n[nH]2)c1 | 96.4 | 21 |  |
| COc1ccc(C(=O)O[C@H]2CC[C@@]3(C)[C@@H]4CC[C@H]5[C@]6(O)C[C@H](O)[C@@]7(O)[C@@H](CN8C[C@@H](C)CC[C@H]8[C@@]7(C)O)[C@]6(O)C[C@@]53O[C@]24O)cc1OC |  | 100 |  |
| Clc1ccc(-c2cc(-c3ccccc3)n[nH]2)cc1 | 66.1 | 16 | Activity [3]: 75%; Activity [4]: 56.5%; Activity [5]: 70%; Activity [6]: 74.1%; Activity [7]: 24.2% |
| COc1ccc(-c2cc(-c3ccccc3)n[nH]2)cc1 | 67.2 | 30 | Activity [8]: 91.1%; Activity [9]: 95%; Activity [10]: 81.7%; Activity [3]: 70.4%; Activity [4]: 64.9%; Activity [5]: 50%; Activity [6]: 80.9%; Activity [7]: 49.2% |
| Cn1nc(-c2ccc(C(=O)O)cc2)cc1-c1ccc(C(C)(C)C)cc1 | 61.1 |  | Activity [2]: inactive |
| COc1ccc(-c2cc(-c3ccccc3)n(C)n2)cc1 | 70.4 | 8 |  |
| COc1ccccc1-c1cnn(-c2ccccc2)c1 | 80.3 |  | Activity [2]: inactive |
| COc1cccc(-c2cc(-c3ccccc3)n[nH]2)c1 | 76 | 27 |  |
| COc1cccc(C2CC(c3ccccc3)=NN2C(C)=O)c1 (stereo unspecified) | 81 | 16 |  |
| Cn1nc(-c2ccc([N+](=O)[O-])cc2)cc1-c1ccccc1 | 86.3 | 8 |  |
| Cn1nc(-c2ccccc2)cc1-c1cccc([N+](=O)[O-])c1 | 85.5 | 4 |  |
| Cn1nc(-c2ccc(Cl)cc2)cc1-c1ccccc1 | 87.3 | 13 |  |
| Cn1nc(-c2ccccc2)cc1-c1ccc2[nH]ccc2c1 | 67.1 | 41 | Activity [8]: 90.2%; Activity [9]: 86%; Activity [10]: 80.3%; Activity (Cortical neurone): inactive; Activity [3]: 82.7%; Activity [4]: 56.8%; Activity [5]: 40%; Activity [6]: 87.9%; Activity [7]: 63.2% |
| CC(=O)N1N=C(c2ccc([N+](=O)[O-])cc2)CC1c1ccccc1 (stereo unspecified) | 85.5 | 17 |  |
| O=[N+]([O-])c1cccc(-c2cc(-c3ccccc3)n[nH]2)c1 | 75.6 | 15 | Activity [3]: 80.9%; Activity [4]: 51.2%; Activity [5]: 70%; Activity [6]: 77.6%; Activity [7]: 26.6% |
| Cn1nc(-c2ccccc2)cc1-c1cccc(Cl)c1 | 65.6 | 15 |  |
| CC(=O)N1N=C(c2ccccc2)CC1c1cccc(Cl)c1 (stereo unspecified) | 86.4 | 27 |  |
| Cn1nc(-c2ccccc2)cc1-c1c[nH]c2ccccc12 | 76.7 | 14 |  |
| COc1cccc(-c2cc(-c3ccccc3)nn2C)c1 | 78.3 | 12 |  |
